Experimental data reported in ChEMBL document CHEMBL3124924, “Bifunctional ethyl 2-amino-4-methylthiazole-5-carboxylate derivatives: synthesis and in vitro biological evaluation as antimicrobial and anticancer agents” (2014).

Experiments:
Type in all cases: functional
U-251 = test: Cytotoxicity against human U251 cells assessed as growth inhibition at 10 uM after 48 hrs by SRB assay; settings: U-251, 48 h, read-out: GI
Outline: (§1)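 NCI-60 one-dose primary screen run by the NCI Drug Evaluation Branch across the full 60-line panel. Single high-dose treatment with 48 h continuous drug exposure. Cell growth estimated by sulforhodamine B protein staining. Results given as percent growth of treated cells and expressed as percentage growth inhibition.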

SNB-75 = test: Cytotoxicity against human SNB75 cells assessed as growth inhibition at 10 uM after 48 hrs by SRB assay; settings: SNB-75, 48 h, read-out: GI; outline: as §1
SF-268 = test: Cytotoxicity against human SF268 cells assessed as growth inhibition at 10 uM after 48 hrs by SRB assay; settings: SF-268, 48 h, read-out: GI; outline: as §1
PC-3 = test: Cytotoxicity against human PC3 cells assessed as growth inhibition at 10 uM after 48 hrs by SRB assay; settings: PC-3, 48 h, read-out: GI; outline: as §1
UACC-62 = test: Cytotoxicity against human UACC62 cells assessed as growth inhibition at 10 uM after 48 hrs by SRB assay; settings: UACC-62, 48 h, read-out: GI; outline: as §1
SK-MEL-5 = test: Cytotoxicity against human SK-MEL-5 cells assessed as growth inhibition at 10 uM after 48 hrs by SRB assay; settings: SK-MEL-5, 48 h, read-out: GI; outline: as §1
SK-MEL-2 = test: Cytotoxicity against human SK-MEL-2 cells assessed as growth inhibition at 10 uM after 48 hrs by SRB assay; settings: SK-MEL-2, 48 h, read-out: GI; outline: as §1
LOX IMVI = test: Cytotoxicity against human LOXIMVI cells assessed as growth inhibition at 10 uM after 48 hrs by SRB assay; settings: read-out: GI; outline: as §1
[1] = Cytotoxicity against human UO31 cells assessed as growth inhibition at 10 uM after 48 hrs by SRB assay; settings: UO-31, 48 h, read-out: GI; outline: as §1
SN12C = test: Cytotoxicity against human SN12C cells assessed as growth inhibition at 10 uM after 48 hrs by SRB assay; settings: read-out: GI; outline: as §1
A498 = test: Cytotoxicity against human A498 cells assessed as growth inhibition at 10 uM after 48 hrs by SRB assay; settings: A498, 48 h, read-out: GI; outline: as §1
SR = test: Cytotoxicity against human SR cells assessed as growth inhibition at 10 uM after 48 hrs by SRB assay; settings: read-out: GI; outline: as §1
RPMI-8226 = test: Cytotoxicity against human RPMI8226 cells assessed as growth inhibition at 10 uM after 48 hrs by SRB assay; settings: RPMI-8226, 48 h, read-out: GI; outline: as §1
MOLT-4 = test: Cytotoxicity against human MOLT4 cells assessed as growth inhibition at 10 uM after 48 hrs by SRB assay; settings: MOLT-4, 48 h, read-out: GI; outline: as §1
K562 = test: Cytotoxicity against human K562 cells assessed as growth inhibition at 10 uM after 48 hrs by SRB assay; settings: K562, 48 h, read-out: GI; outline: as §1
CCRF-CEM = test: Cytotoxicity against human CCRF-CEM cells assessed as growth inhibition at 10 uM after 48 hrs by SRB assay; settings: read-out: GI; outline: as §1
IGROV-1 = test: Cytotoxicity against human IGROV1 cells assessed as growth inhibition at 10 uM after 48 hrs by SRB assay; settings: IGROV-1, 48 h, read-out: GI; outline: as §1
T47D = test: Cytotoxicity against human T47D cells assessed as growth inhibition at 10 uM after 48 hrs by SRB assay; settings: read-out: GI; outline: as §1
MDA-MB-468 = test: Cytotoxicity against human MDA-MB-468 cells assessed as growth inhibition at 10 uM after 48 hrs by SRB assay; settings: MDA-MB-468, 48 h, read-out: GI; outline: as §1
[2] = Cytotoxicity against human NCI-ADR-RES cells assessed as growth inhibition at 10 uM after 48 hrs by SRB assay; settings: read-out: GI; outline: as §1
MCF7 = test: Cytotoxicity against human MCF7 cells assessed as growth inhibition at 10 uM after 48 hrs by SRB assay; settings: MCF7, 48 h, read-out: GI; outline: as §1
[3] = Cytotoxicity against human Hs578T cells assessed as growth inhibition at 10 uM after 48 hrs by SRB assay; settings: Hs-578T, read-out: GI; outline: as §1
SW-620 = test: Cytotoxicity against human SW620 cells assessed as growth inhibition at 10 uM after 48 hrs by SRB assay; settings: SW-620, 48 h, read-out: GI; outline: as §1
HT-29 = test: Cytotoxicity against human HT-29 cells assessed as growth inhibition at 10 uM after 48 hrs by SRB assay; settings: HT-29, 48 h, read-out: GI; outline: as §1
HCT-15 = test: Cytotoxicity against human HCT15 cells assessed as growth inhibition at 10 uM after 48 hrs by SRB assay; settings: HCT-15, 48 h, read-out: GI; outline: as §1
HCT-116 = test: Cytotoxicity against human HCT116 cells assessed as growth inhibition at 10 uM after 48 hrs by SRB assay; settings: HCT-116, 48 h, read-out: GI; outline: as §1
HCC 2998 = test: Cytotoxicity against human HCC2998 cells assessed as growth inhibition at 10 uM after 48 hrs by SRB assay; settings: HCC 2998, 48 h, read-out: GI; outline: as §1
NCI-H522 = test: Cytotoxicity against human NCI-H522 cells assessed as growth inhibition at 10 uM after 48 hrs by SRB assay; settings: NCI-H522, 48 h, read-out: GI; outline: as §1
NCI-H322M = test: Cytotoxicity against human NCI-H322M cells assessed as growth inhibition at 10 uM after 48 hrs by SRB assay; settings: read-out: GI; outline: as §1
NCI-H226 = test: Cytotoxicity against human NCI-H226 cells assessed as growth inhibition at 10 uM after 48 hrs by SRB assay; settings: NCI-H226, 48 h, read-out: GI; outline: as §1
HOP-92 = test: Cytotoxicity against human HOP92 cells assessed as growth inhibition at 10 uM after 48 hrs by SRB assay; settings: HOP-92, 48 h, read-out: GI; outline: as §1

Work on Cc1nc(N)sc1C(=O)NCCO yielded an inhibition of growth at 10 µM (U-251) of under 10%, an inhibition of growth at 10 µM (SNB-75) of under 10% and an inhibition of growth at 10 µM (SF-268) of 2.48%. For the same compound, the inhibition of growth at 10 µM (PC-3) was under 10%, the inhibition of growth at 10 µM (UACC-62) was 7.33% and the inhibition of growth at 10 µM (SK-MEL-5) was under 10%. The inhibition of growth at 10 µM (SK-MEL-2) was 87.4%, the inhibition of growth at 10 µM (LOX IMVI) was under 10% and the inhibition of growth at 10 µM [1] was 20%. It also gave an inhibition of growth at 10 µM (SN12C) of under 10%, an inhibition of growth at 10 µM (A498) of under 10% and an inhibition of growth at 10 µM (SR) of under 10%. The inhibition of growth at 10 µM (RPMI-8226) was under 10%, the inhibition of growth at 10 µM (MOLT-4) was under 10% and the inhibition of growth at 10 µM (K562) was under 10%. The inhibition of growth at 10 µM (CCRF-CEM) was 40%, the inhibition of growth at 10 µM (IGROV-1) was under 10% and the inhibition of growth at 10 µM (T47D) was under 10%. It also gave an inhibition of growth at 10 µM (MDA-MB-468) of 3.17%, an inhibition of growth at 10 µM [2] of under 10% and an inhibition of growth at 10 µM (MCF7) of 2.13%. For the same compound, the inhibition of growth at 10 µM [3] was under 10%, the inhibition of growth at 10 µM (SW-620) was under 10% and the inhibition of growth at 10 µM (HT-29) was under 10%. For the same compound, the inhibition of growth at 10 µM (HCT-15) was under 10%, the inhibition of growth at 10 µM (HCT-116) was 2.49% and the inhibition of growth at 10 µM (HCC 2998) was under 10%. For the same compound, the inhibition of growth at 10 µM (NCI-H522) was 65.4%, the inhibition of growth at 10 µM (NCI-H322M) was under 10% and the inhibition of growth at 10 µM (NCI-H226) was 3.91%. For the same compound, the inhibition of growth at 10 µM (HOP-92) was 82.1%.
